Results published in ChEMBL document CHEMBL1122384, “Synthesis and evaluation of 24-(isopropyl[75Se]seleno)chol-5-en-3 beta-ol” (J Med Chem, 1983).

How the values were obtained:
Assay type in all cases: functional
[1] = Adrenal/Tissue ratio calculated from percent dose per gram of tissue determined after 1 day intravenous administration from ovaries
Summary of the method: (§1)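 Female Fischer 344 rats (160–180 g), fed ad libitum. Steroid dissolved in EtOH, formulated in Tween 80–EtOH–saline, 5–10 μCi in 1 mL given into a lateral tail vein under light Et₂O anesthesia. Organs removed 1 day post-injection, rinsed, blotted, weighed and gamma counted, 3 rats per time point. Ratios taken from adrenal vs tissue % dose/g.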

[2] = Adrenal/Tissue ratio calculated from percent dose per gram of tissue determined after 1 day intravenous administration from blood; summary of the method: as §1
[3] = Adrenal/Tissue ratio calculated from percent dose per gram of tissue determined after 1 day intravenous administration from kidney; summary of the method: as §1
[4] = Adrenal/Tissue ratio calculated from percent dose per gram of tissue determined after 1 day intravenous administration from liver; summary of the method: as §1
[5] = Adrenal/Tissue ratio calculated from percent dose per gram of tissue determined after 1 day intravenous administration from lung; summary of the method: as §1
[6] = Adrenal/Tissue ratio calculated from percent dose per gram of tissue determined after 1 day intravenous administration from spleen; summary of the method: as §1

Structure (SMILES)	Ratio [1]	Ratio [2]	Ratio [3]	Ratio [4]	Ratio [5]	Ratio [6]
CC(C)CCCC(C)C1CCC2C3CC(CI)C4=C(CCC(O)C4)C3CCC12C (stereo not given)	3	92.1	107.8	52.2		
C[Se]C[C@@H]1CC2C(CCC3(C)C(C(C)CCCC(C)C)CCC23)C2=C1CC(O)CC2 (stereo not given in full) [SCINTIDREN]	3.2	105	52.5	42	28.9	27.1
